Experimental data published in paper PMC3501595 (Biochemical pharmacology, 2012).

Experiments:
topoisomerase IIα [1] = biological target: T1, topoisomerase IIα (Homo sapiens, UniProt P11388); experiment: kDNA decatenation assay at […] ATP; format: biochemical
topoisomerase IIβ = topoisomerase IIβ (Homo sapiens, UniProt Q02880); experiment: cellular ICE assay of covalent enzyme-DNA complexes in K562 cells; format: cell-based
topoisomerase I = biological target: T2, topoisomerase I (Homo sapiens, UniProt P11387); experiment: pBR322 DNA relaxation gel assay; format: biochemical
T2 sequence (P11387 2-765): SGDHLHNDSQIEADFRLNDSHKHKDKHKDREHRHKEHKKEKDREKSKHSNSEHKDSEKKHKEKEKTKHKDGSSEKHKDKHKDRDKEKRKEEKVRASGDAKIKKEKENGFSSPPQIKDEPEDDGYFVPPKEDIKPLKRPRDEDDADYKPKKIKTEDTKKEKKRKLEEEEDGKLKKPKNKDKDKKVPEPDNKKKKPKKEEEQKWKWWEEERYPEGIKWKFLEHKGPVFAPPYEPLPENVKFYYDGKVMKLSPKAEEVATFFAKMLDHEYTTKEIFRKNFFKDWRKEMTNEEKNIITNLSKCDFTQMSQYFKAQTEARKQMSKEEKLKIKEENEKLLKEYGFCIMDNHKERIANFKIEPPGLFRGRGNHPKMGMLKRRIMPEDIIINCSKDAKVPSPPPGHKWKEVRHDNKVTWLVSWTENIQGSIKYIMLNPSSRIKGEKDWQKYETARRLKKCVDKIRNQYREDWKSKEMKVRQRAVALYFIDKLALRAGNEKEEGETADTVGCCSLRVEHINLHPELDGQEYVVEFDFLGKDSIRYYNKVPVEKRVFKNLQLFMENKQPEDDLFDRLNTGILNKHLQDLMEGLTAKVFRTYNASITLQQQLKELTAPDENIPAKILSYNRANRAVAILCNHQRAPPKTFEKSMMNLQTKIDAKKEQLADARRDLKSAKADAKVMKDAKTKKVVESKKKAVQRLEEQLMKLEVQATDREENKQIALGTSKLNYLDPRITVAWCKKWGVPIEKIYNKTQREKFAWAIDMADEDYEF

topoisomerase IIα [2] = biological target: T1, topoisomerase IIα; experiment: kDNA decatenation gel assay; format: biochemical
How it was run: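 Recombinant full-length human topoisomerase IIα. Decatenation: catenated kDNA networks released as individual minicircles in an ATP-dependent reaction, resolved on gel. Cleavage: closed circular pBR322 converted to linear DNA at 37 °C. All components were mixed on ice before the test compound was added. Complexes were trapped with SDS and resolved by ethidium bromide gel electrophoresis.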

yeast topoisomerase II = biological target: T3, yeast topoisomerase II (Saccharomyces cerevisiae, UniProt P06786); experiment: ATP/NADH-coupled DNA-independent ATPase assay, purified enzyme; format: biochemical
T3 sequence (P06786 1-1428): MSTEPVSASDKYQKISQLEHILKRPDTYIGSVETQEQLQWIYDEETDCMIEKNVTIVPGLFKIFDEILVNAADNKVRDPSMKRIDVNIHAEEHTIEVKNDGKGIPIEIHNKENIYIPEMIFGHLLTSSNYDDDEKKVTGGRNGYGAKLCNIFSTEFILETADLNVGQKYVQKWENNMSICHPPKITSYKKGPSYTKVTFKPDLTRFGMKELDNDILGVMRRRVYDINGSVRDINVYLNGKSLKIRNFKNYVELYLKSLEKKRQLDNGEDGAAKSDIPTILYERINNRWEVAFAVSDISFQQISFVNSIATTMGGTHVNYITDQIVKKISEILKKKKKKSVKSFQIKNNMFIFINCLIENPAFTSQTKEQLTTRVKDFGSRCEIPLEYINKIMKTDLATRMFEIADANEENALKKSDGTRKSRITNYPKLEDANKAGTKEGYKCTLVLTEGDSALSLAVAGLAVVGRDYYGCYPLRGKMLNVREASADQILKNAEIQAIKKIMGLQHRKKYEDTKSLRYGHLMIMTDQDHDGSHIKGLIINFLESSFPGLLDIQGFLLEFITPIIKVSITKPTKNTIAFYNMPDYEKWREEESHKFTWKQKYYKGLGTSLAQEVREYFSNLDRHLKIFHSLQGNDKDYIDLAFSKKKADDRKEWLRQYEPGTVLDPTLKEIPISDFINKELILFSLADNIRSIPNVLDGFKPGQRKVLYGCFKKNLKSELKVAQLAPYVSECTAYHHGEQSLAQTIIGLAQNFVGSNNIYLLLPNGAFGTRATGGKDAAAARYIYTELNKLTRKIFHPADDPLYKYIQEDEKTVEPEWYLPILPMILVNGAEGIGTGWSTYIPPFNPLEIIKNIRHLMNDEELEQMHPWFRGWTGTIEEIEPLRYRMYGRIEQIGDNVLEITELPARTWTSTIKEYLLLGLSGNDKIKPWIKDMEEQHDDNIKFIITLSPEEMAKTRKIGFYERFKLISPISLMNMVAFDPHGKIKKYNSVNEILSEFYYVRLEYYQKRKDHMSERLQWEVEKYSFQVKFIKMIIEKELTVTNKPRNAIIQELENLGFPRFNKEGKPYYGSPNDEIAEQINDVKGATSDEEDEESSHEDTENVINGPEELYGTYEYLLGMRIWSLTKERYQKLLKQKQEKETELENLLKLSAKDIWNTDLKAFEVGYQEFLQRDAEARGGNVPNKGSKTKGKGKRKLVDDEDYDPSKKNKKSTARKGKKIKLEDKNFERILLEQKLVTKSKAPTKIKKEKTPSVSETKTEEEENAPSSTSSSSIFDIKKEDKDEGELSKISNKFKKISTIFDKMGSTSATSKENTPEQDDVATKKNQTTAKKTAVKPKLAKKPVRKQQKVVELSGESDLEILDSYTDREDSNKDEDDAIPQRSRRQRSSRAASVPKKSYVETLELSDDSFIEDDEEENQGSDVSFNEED

topoisomerase IIβ, sequence (Q02880 2-1626): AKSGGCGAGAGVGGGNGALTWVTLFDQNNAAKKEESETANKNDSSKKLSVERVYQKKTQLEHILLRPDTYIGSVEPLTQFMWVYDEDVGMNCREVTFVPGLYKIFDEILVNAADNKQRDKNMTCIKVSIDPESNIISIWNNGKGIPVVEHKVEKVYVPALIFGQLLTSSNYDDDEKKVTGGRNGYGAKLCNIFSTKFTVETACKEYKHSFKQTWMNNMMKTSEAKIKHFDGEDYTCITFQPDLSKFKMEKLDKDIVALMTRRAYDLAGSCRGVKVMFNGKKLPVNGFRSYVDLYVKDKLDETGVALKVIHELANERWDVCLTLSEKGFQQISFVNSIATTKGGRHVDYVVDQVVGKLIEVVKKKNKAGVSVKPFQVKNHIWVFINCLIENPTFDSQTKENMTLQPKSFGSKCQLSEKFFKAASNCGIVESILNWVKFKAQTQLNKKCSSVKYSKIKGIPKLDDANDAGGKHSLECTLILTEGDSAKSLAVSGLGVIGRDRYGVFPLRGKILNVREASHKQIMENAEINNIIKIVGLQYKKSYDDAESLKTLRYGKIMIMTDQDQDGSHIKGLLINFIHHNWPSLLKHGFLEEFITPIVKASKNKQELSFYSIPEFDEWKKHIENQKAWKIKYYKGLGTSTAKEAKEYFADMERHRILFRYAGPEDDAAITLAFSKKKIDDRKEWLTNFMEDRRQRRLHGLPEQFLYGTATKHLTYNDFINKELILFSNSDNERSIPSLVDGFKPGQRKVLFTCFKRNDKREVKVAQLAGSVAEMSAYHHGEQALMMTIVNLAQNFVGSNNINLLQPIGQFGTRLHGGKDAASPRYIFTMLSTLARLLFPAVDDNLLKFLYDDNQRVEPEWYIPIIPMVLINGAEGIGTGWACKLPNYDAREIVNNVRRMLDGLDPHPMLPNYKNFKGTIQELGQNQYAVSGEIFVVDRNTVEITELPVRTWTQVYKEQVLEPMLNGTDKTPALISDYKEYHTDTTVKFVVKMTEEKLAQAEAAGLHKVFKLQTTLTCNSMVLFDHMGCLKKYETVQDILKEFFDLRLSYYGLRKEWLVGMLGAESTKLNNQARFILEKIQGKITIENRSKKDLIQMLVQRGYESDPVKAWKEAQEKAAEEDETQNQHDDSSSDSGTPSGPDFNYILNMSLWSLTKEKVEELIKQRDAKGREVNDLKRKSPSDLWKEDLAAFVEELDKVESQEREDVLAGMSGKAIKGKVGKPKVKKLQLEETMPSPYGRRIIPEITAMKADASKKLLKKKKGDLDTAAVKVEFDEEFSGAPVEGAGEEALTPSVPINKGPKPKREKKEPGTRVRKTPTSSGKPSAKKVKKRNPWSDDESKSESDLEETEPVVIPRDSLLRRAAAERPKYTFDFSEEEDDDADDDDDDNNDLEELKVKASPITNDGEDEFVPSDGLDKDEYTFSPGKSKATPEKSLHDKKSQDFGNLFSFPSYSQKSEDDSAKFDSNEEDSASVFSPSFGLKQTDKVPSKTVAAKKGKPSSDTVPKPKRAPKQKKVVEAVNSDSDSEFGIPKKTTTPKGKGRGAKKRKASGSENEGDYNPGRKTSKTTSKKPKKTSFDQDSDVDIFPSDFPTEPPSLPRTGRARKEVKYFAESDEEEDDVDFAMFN
T1 sequence (P11388 whole entry): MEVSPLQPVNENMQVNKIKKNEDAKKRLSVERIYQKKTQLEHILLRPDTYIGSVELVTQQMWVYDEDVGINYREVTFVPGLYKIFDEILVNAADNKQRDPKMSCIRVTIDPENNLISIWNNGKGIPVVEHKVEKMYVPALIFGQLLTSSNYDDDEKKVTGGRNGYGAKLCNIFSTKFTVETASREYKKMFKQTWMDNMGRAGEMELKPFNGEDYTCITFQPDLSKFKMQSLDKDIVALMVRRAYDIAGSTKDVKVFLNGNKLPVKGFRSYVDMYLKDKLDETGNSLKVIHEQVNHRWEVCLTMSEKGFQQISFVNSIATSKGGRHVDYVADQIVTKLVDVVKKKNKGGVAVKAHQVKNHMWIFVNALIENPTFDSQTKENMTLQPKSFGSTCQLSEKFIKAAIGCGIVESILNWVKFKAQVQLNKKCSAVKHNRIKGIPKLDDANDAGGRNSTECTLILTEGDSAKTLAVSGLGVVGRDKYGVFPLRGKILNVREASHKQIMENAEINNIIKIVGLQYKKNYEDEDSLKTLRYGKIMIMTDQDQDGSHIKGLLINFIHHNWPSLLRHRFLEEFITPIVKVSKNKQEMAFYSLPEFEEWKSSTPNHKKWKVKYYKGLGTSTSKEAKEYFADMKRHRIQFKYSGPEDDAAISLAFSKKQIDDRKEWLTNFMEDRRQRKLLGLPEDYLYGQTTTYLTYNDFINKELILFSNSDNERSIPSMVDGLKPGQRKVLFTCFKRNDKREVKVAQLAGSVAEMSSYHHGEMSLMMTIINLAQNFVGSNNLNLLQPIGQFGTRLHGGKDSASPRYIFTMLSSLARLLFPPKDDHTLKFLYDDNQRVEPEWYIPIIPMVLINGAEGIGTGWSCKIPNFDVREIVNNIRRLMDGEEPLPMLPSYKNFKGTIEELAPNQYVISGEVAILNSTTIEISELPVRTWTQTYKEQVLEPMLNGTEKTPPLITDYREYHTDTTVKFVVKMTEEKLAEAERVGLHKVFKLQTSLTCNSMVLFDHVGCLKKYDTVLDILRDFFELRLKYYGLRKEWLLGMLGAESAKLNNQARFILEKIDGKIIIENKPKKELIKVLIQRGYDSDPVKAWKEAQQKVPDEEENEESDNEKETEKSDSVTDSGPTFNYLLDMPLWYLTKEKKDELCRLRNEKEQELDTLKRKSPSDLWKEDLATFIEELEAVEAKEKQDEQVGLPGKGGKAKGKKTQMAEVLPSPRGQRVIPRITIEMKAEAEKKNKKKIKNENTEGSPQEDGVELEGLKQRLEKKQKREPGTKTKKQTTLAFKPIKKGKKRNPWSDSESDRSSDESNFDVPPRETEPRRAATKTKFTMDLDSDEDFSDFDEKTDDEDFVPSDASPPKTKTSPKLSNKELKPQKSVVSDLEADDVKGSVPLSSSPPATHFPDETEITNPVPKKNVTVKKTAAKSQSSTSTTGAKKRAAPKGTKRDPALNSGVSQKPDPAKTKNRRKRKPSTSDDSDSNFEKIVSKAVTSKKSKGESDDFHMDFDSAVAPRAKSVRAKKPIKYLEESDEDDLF

Structure (SMILES)	IC50 (topoisomerase IIα [1])	cellular ICE assay of covalent enzyme-DNA complexes in K562 cells (topoisomerase IIβ)	IC50 (topoisomerase I)	IC50 (topoisomerase IIα [2])	Ki (yeast topoisomerase II)
Nc1ncnc2c1ncn2[C@@H]1O[C@H](COP(=O)(O)OP(=O)(O)NP(=O)(O)O)[C@@H](O)[C@H]1O [AMP-PNP]	2 ± 0.4 µM				
CN1CCN(c2ccc3nc(-c4c(N)c5c(F)cccc5[nH]c4=O)[nH]c3c2)CC1 [dovitinib]		Both dovitinib and etoposide also induced concentration dependent increases in the amount of the topoisomerase IIβ-covalent complex	6.2 ± 1.7 µM	13 ± 4 µM	2.4 ± 1.5 µM
COc1cc([C@@H]2c3cc4c(cc3[C@@H](O[C@@H]3O[C@@H]5CO[C@@H](C)O[C@H]5[C@H](O)[C@H]3O)[C@H]3COC(=O)[C@H]23)OCO4)cc(OC)c1O [etoposide, reference compound]		Both dovitinib and etoposide also induced concentration dependent increases in the amount of the topoisomerase IIβ-covalent complex			
